Source: ChEMBL document CHEMBL1142406, “2-Heteroarylimino-5-benzylidene-4-thiazolidinones analogues of 2-thiazolylimino-5-benzylidene-4-thiazolidinones with antimicrobial activity: synthesis and structure-activity relationship” (2008)
In brackets after ≈: the same amount, converted by molar mass. Activity calls are given as the source filed them. No cut-off for these calls is given here.

How the values were obtained:
[1] = tested on: Staphylococcus haemolyticus; assay: Antimicrobial activity against Staphylococcus haemolyticus by broth dilution technique; type: functional
Outline: (§1)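 Broth dilution in Mueller Hinton Broth. Compounds are dissolved in DMSO (never above 1% v/v final) and serially diluted. MIC is the lowest concentration giving complete growth inhibition.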

[2] = tested on: Escherichia coli; assay: Antimicrobial activity against Escherichia coli SPA27 upto 100 ug/ml by broth dilution technique; type: functional, organism-based; outline: as §1
[3] = tested on: Saccharomyces cerevisiae; assay: Antimicrobial activity against Saccharomyces cerevisiae ATCC 9763 upto 100 ug/ml by broth dilution technique; type: functional, organism-based
Outline: (§2)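 Fungi are tested by Sabouraud Liquid Medium dilution. Compounds are in DMSO, with DMSO at most 1% v/v final. Inoculum is 1×10³ fungi/mL, incubated 48 h at 30 °C. MIC is the lowest concentration completely inhibiting growth. For MFC, 100 µL of clear mixtures is subcultured into 1 mL fresh medium and read after 48 h at 30 °C.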

[4] = tested on: Staphylococcus epidermidis; assay: Antimicrobial activity against Staphylococcus epidermidis ATCC 12228 by broth dilution technique
[5] = tested on: Bacillus thuringiensis; assay: Antimicrobial activity against Bacillus thuringiensis var. kurstaki BGSC 4D1 by broth dilution technique; type: functional; details: serovar kurstaki; outline: as §1
[6] = tested on: Priestia megaterium; assay: Antimicrobial activity against Bacillus megaterium by broth dilution technique; type: functional; outline: as §1
[7] = tested on: Micrococcus luteus; assay: Antimicrobial activity against Sarcina lutea by broth dilution technique; type: functional; outline: as §1
[8] = tested on: Haemophilus influenzae; assay: Antimicrobial activity against Haemophilus influenzae by broth dilution technique; type: functional
Outline: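 Haemophilus Test Medium broth dilution. Compounds in DMSO are added to final dilutions, with DMSO at most 1% v/v. MIC is the lowest concentration completely inhibiting growth.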

[9] = tested on: Staphylococcus epidermidis; assay: Antimicrobial activity against penicillin-resistant Staphylococcus epidermidis by broth dilution technique; type: functional
Outline: (§3)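 Broth dilution in Mueller Hinton Broth with compounds predissolved in DMSO (at most 1% v/v). Final concentrations ranged from 100 to 0.0015, and the inoculum was 5.10⁴ bacteria/mL. Plates were incubated at 37 °C for 24 h. MIC was taken as the lowest concentration giving complete growth inhibition.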

[10] = tested on: Enterococcus faecium; assay: Antimicrobial activity against Streptococcus faecium by broth dilution technique; type: functional; outline: as §1
[11] = tested on: Staphylococcus aureus; assay: Antimicrobial activity against penicillin-resistant Staphylococcus aureus by broth dilution technique; type: functional; outline: as §3
[12] = tested on: Streptococcus pyogenes; assay: Antimicrobial activity against Streptococcus pyogenes by broth dilution technique; type: functional
Outline: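 Tryptose Phosphate Broth dilution. Compounds are dissolved in DMSO, with DMSO at most 1% v/v final. MIC is taken as the lowest concentration with complete growth inhibition.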

[13] = tested on: Aspergillus niger; assay: Antimicrobial activity against Aspergillus niger ATCC 6275 upto 100 ug/ml by broth dilution technique; type: functional, organism-based; outline: as §2
[14] = tested on: Staphylococcus aureus; assay: Antimicrobial activity against Staphylococcus aureus ATCC 25923 by broth dilution technique; type: functional; outline: as §1
[15] = tested on: Enterococcus faecalis; assay: Antimicrobial activity against Streptococcus faecalis by broth dilution technique; type: functional; outline: as §1
[16] = tested on: Bacillus subtilis; assay: Antimicrobial activity against Bacillus subtilis ATCC 6633 by broth dilution technique; type: functional; outline: as §1
[17] = tested on: Candida tropicalis; assay: Antimicrobial activity against Candida tropicalis ATCC 1369 upto 100 ug/ml by broth dilution technique; type: functional, organism-based; outline: as §2
[18] = tested on: Streptococcus agalactiae; assay: Antimicrobial activity against Streptococcus agalactiae by broth dilution technique; type: functional; outline: as §1

| SMILES | MIC [1] [µg/mL] | Activity [2] | Activity [3] | MIC [4] [µg/mL] | MIC [5] [µg/mL] | MIC [6] [µg/mL] | MIC [7] [µg/mL] | MIC [8] [µg/mL] | MIC [9] [µg/mL] | MIC [10] [µg/mL] | MIC [11] [µg/mL] | MIC [12] [µg/mL] | Activity [13] | MIC [14] [µg/mL] | MIC [15] [µg/mL] | MIC [16] [µg/mL] | Activity [17] | MIC [18] [µg/mL] |
| --- | --- | --- | --- | --- | --- | --- | --- | --- | --- | --- | --- | --- | --- | --- | --- | --- | --- | --- |
| O=C1N/C(=N\c2nccs2)S/C1=C\c1cccc(Cl)c1 | 3 (≈ 9.32 µM) | inactive | inactive | 1.5 (≈ 4.66 µM) | 1.5 (≈ 4.66 µM) | 0.15 (≈ 0.466 µM) | 1.5 (≈ 4.66 µM) | 0.3 (≈ 0.932 µM) | 1.5 (≈ 4.66 µM) | 3 (≈ 9.32 µM) | 0.7 (≈ 2.18 µM) | 12 (≈ 37.3 µM) | inactive | 1.5 (≈ 4.66 µM) | 50 (≈ 155 µM) | 0.3 (≈ 0.932 µM) | inactive | 1.5 (≈ 4.66 µM) |
| COc1ccc(/C=C2\S/C(=N\c3nsc4ccccc34)NC2=O)cc1 | – | inactive | inactive | – | – | – | – | > 100 | – | – | – | – | inactive | > 100 | – | > 100 | inactive | – |
| O=C1N/C(=N\c2nc3ccccc3s2)S/C1=C\c1ccc(Cl)cc1 | 100 (≈ 269 µM) | inactive | inactive | 12 (≈ 32.3 µM) | 6 (≈ 16.1 µM) | 12 (≈ 32.3 µM) | 12 (≈ 32.3 µM) | > 100 | 12 (≈ 32.3 µM) | > 100 | > 100 | > 100 | inactive | > 100 | 100 (≈ 269 µM) | 12 (≈ 32.3 µM) | inactive | > 100 |
| O=C1N/C(=N\c2nc3ccccc3s2)S/C1=C\c1ccccc1Cl | > 100 | inactive | inactive | 12 (≈ 32.3 µM) | 12 (≈ 32.3 µM) | 12 (≈ 32.3 µM) | 12 (≈ 32.3 µM) | > 100 | 25 (≈ 67.2 µM) | > 100 | 12 (≈ 32.3 µM) | 25 (≈ 67.2 µM) | inactive | 12 (≈ 32.3 µM) | > 100 | 12 (≈ 32.3 µM) | inactive | > 100 |
| CC1(C)S[C@@H]2[C@H](NC(=O)[C@H](N)c3ccccc3)C(=O)N2[C@H]1C(=O)O [AMPICILLIN] | 0.03 (≈ 0.0859 µM) | inactive | inactive | 3 (≈ 8.59 µM) | 50 (≈ 143 µM) | 0.07 (≈ 0.2 µM) | 0.0015 (≈ 0.00429 µM) | 0.07 (≈ 0.2 µM) | 25 (≈ 71.5 µM) | 100 (≈ 286 µM) | 25 (≈ 71.5 µM) | 0.007 (≈ 0.02 µM) | inactive | 0.07 (≈ 0.2 µM) | 0.7 (≈ 2 µM) | 0.007 (≈ 0.02 µM) | inactive | 0.03 (≈ 0.0859 µM) |
| O=C1N/C(=N/c2nsc3ccccc23)S/C1=C\c1ccc(Cl)cc1 | > 100 | inactive | inactive | > 100 | 6 (≈ 16.1 µM) | 0.7 (≈ 1.88 µM) | > 100 | > 100 | > 100 | > 100 | > 100 | > 100 | inactive | > 100 | > 100 | 3 (≈ 8.07 µM) | inactive | 50 (≈ 134 µM) |
| O=C1N/C(=N\c2nccs2)S/C1=C\c1ccc([N+](=O)[O-])cc1 | 6 (≈ 18.1 µM) | inactive | inactive | 6 (≈ 18.1 µM) | 1.5 (≈ 4.51 µM) | 0.7 (≈ 2.11 µM) | 3 (≈ 9.03 µM) | 0.3 (≈ 0.903 µM) | 6 (≈ 18.1 µM) | > 100 | 1.5 (≈ 4.51 µM) | > 100 | inactive | 3 (≈ 9.03 µM) | > 100 | 1.5 (≈ 4.51 µM) | inactive | 1.5 (≈ 4.51 µM) |
| COc1cc(/C=C2\S/C(=N\c3nsc4ccccc34)NC2=O)ccc1O | – | inactive | inactive | – | – | – | – | > 100 | – | – | – | – | inactive | > 100 | – | > 100 | inactive | – |
| O=C1N/C(=N/c2nsc3ccccc23)S/C1=C\c1ccccc1 | – | inactive | inactive | – | – | – | – | > 100 | – | – | – | – | inactive | > 100 | – | > 100 | inactive | – |
